From ChEMBL document CHEMBL1127302 (J Med Chem, 1994)

Experiments:
[1] = biological target: Neuronal acetylcholine receptor (Rattus norvegicus) (UniProt P04757+P09483+P12389+P12390+P12392+P43144+Q9JLB5+P12391+P43143+P20420+Q05941); experiment: In vitro neuronal nAChRs evoked [3H]dopamine release was determined in rat striatal slices at concentration of 10e-6 M; format: functional
[2] = biological target: Neuronal acetylcholine receptor; experiment: In vitro binding affinity to neuronal nAChRs was determined by measuring the displacement of [3H]cytisine in rat brain; format: tissue-based
Procedure, shortened: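 Whole rat brain membrane preparation; displacement of [3H]cytisine from neuronal nAChRs. Binding normalised to equilibrium dissociation constants (Ki). Values are means ± SEM.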

## CCN1CCC[C@@H]1c1cc(C)no1
[1]
  Dopamine release: 64%
[2]
  Ki: 34.3 nM

## c1cncc([C@H]2CCCN2)c1
[1]
  Dopamine release: 93%

## CN1CCC[C@H]1c1cccnc1
[1]
  Dopamine release: 126%

## CN1CCC[C@@H]1c1cccnc1
[1]
  Dopamine release: 114%

## c1ccc(-c2cc([C@H]3CCCN3)on2)cc1
[2]
  Ki: > 10000 nM

## CCc1cc([C@@H]2CCCN2)on1
[1]
  Dopamine release: 79%
[2]
  Ki: 11.7 nM

## Cc1cc([C@H]2CCCN2)sn1
[1]
  Dopamine release: 61%
[2]
  Ki: 51 nM

## Cc1cc([C@@H]2CCCN2)sn1
[1]
  Dopamine release: 56%
[2]
  Ki: 228 nM

## CN1CCC[C@@H]1c1cc(C(F)(F)F)no1
[1]
  Dopamine release: 92%
[2]
  Ki: 6.1 nM

## CCCCc1cc([C@H]2CCCN2)on1
[2]
  Ki: 5000 nM

## CN1CCC[C@@H]1c1cc(-c2ccccc2)no1
[2]
  Ki: 788 nM

## CN1CCC[C@@H]1c1cc(CO)no1
[1]
  Dopamine release: 41%
[2]
  Ki: 126 nM

## CCc1cc([C@H]2CCCN2)on1
[1]
  Dopamine release: 30%
[2]
  Ki: 552 nM

## Cc1cc([C@@H]2CCCN2C)on1
[1]
  Dopamine release: 85%

## Cc1cc([C@H]2CCCN2C)on1
[1]
  Dopamine release: 95%

## CCOC(=O)c1cc([C@H]2CCCN2C)on1
[2]
  Ki: 890 nM

## Cc1cc([C@@H]2CCCN2C)sn1
[1]
  Dopamine release: 22%

## CCc1cc([C@@H]2CCCN2C)on1
[1]
  Dopamine release: 46%

## Cc1cc([C@H]2CCCN2)on1
[1]
  Dopamine release: 43%
[2]
  Ki: 333 nM

## CCCc1cc([C@H]2CCCN2)on1
[2]
  Ki: > 10000 nM

## Cc1cc([C@@H]2CCCN2)on1
[1]
  Dopamine release: 111%
[2]
  Ki: 7.4 nM

## Cc1cc([C@H]2CCCN2C)no1
[2]
  Ki: 1330 nM

## CN1CCC[C@@H]1c1cc(Cc2ccccc2)no1
[1]
  Dopamine release: 30%
[2]
  Ki: 7.4 nM

## CCCc1cc([C@H]2CCCN2C)on1
[1]
  Dopamine release: 45%
[2]
  Ki: 14 nM

## CCCCc1cc([C@H]2CCCN2C)on1
[1]
  Dopamine release: 38%
[2]
  Ki: 24.2 nM

## COCc1cc([C@H]2CCCN2C)on1
[1]
  Dopamine release: 51%
[2]
  Ki: 21.9 nM

## c1cncc([C@@H]2CCCN2)c1
[1]
  Dopamine release: 155%

## CCc1cc([C@H]2CCCN2C)on1
[1]
  Dopamine release: 78%
[2]
  Ki: 7.6 nM

## Cc1cc([C@H]2CCCN2C)sn1
[1]
  Dopamine release: 41%
